Substrate: C[C@@H](O)[C@H]1C(=O)N2C(C(=O)O)=C(SCCNC=N)C[C@H]12
Experiment: Activity of Aeromonas veronii metallo-beta-lactamase ImiS
In short: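 Purified enzyme; initial rates of imipenem hydrolysis followed by UV spectrophotometry (262 or 300 nm) in 50 mM Tris pH 7.0, 25 °C. Substrate 24–140 μM, inhibitor 0–10 μM. Rates in triplicate and averaged. Inhibition mode from Lineweaver–Burk plots. Ki from fits of initial velocity vs substrate concentration at each inhibitor level.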

B1: Beta-lactamase (Aeromonas veronii), O31272 (protein)
chain: MMKGWIKCGLAGAVVLMASFWGGSVRAAGMSLTQQVSGPVYVVEDNYYVQENSMVYFGAKGVTVVGATWTPDTARELHKLIKRVSRKPVLEVINTNYHTDRAGGNAYWKSIGAKVISTRQTRDLMKSDWAEIVAFTRKGLPEYPDLPLVLPNVVHEGDFTLQEGKLRAFYLGPAHSPDGIFVYFPDQQVLYGNCILKEKLGNLSFADVKAYPQTLERLKAMKLPIKTVVGGHDSPLHGPELIDHYEALIKAASQS
Km: 99 µM
kcat: 255 s⁻¹

Reference: ChEMBL document CHEMBL3576784, “Azolylthioacetamide: A Highly Promising Scaffold for the Development of Metallo-β-lactamase Inhibitors” (ACS Med Chem Lett, 2015)
